Data published in ChEMBL document CHEMBL1149224, “Direct superoxide anion scavenging by a highly water-dispersible carotenoid phospholipid evaluated by electron paramagnetic resonance (EPR) spectroscopy” (2004).

Experiments:
Format in all cases: functional
Homo sapiens [1] = organism: Homo sapiens; assay: Mean percent inhibition of aqueous superoxide anion production in isolated human neutrophil assay at 10 mM using water as solvent
Procedure, shortened: (§1)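 The carotenoid phospholipid isomer mix was dispersed in deionized water without heat, detergent or additives. Isolated human PMNs (Percoll gradient, hypotonic erythrocyte lysis, washed in PIPES-HSA-glucose buffer, pH 7.4) were preincubated 5 min with the suspension, then PMA-stimulated. Superoxide was spin-trapped with 10 mM DEPMPO and the DEPMPO-OOH signal measured by X-band EPR. Inhibition is expressed relative to the no-compound control signal.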

Homo sapiens [2] = organism: Homo sapiens; assay: Mean percent inhibition of aqueous superoxide anion production in isolated human neutrophil assay at 0.3 mM using ethanol as solvent
Procedure, shortened: (§2)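 Human PMNs from one donor's venous blood were isolated on a Percoll gradient (1.080 g/mL, 400g, 20 min, 20 C), erythrocytes removed by hypotonic lysis, and cells washed in PAG buffer (PIPES pH 7.4, 0.003% HSA, 0.1% glucose). Carotenoid phospholipid isomer mix was taken from a 41.2% EtOH stock (0.4% EtOH final). Cells were preincubated 5 min, then PMA-stimulated. The DEPMPO-OOH adduct (10 mM DEPMPO) was read by X-band EPR, and % inhibition set against the no-compound control.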

Homo sapiens [3] = organism: Homo sapiens; assay: Mean percent inhibition of aqueous superoxide anion production in isolated human neutrophil assay at 3 mM using ethanol as solvent; procedure, shortened: as §2
Homo sapiens [4] = organism: Homo sapiens; assay: Mean percent inhibition of aqueous superoxide anion production in isolated human neutrophil assay at 1 mM using water as solvent; procedure, shortened: as §1
Homo sapiens [5] = organism: Homo sapiens; assay: Mean percent inhibition of aqueous superoxide anion production in isolated human neutrophil assay at 3 mM using water as solvent; procedure, shortened: as §1
Homo sapiens [6] = organism: Homo sapiens; assay: Mean percent inhibition of aqueous superoxide anion production in isolated human neutrophil assay at 1 mM using ethanol as solvent; procedure, shortened: as §2
Homo sapiens [7] = organism: Homo sapiens; assay: Mean percent inhibition of aqueous superoxide anion production in isolated human neutrophil assay at 0.1 mM using ethanol as solvent; procedure, shortened: as §2
Homo sapiens [8] = organism: Homo sapiens; assay: Mean percent inhibition of aqueous superoxide anion production in isolated human neutrophil assay at 0.5 mM using water as solvent; procedure, shortened: as §1
Homo sapiens [9] = organism: Homo sapiens; assay: Mean percent inhibition of aqueous superoxide anion production in isolated human neutrophil assay at 0.5 mM using ethanol as solvent; procedure, shortened: as §2

Structure (SMILES) | Mean inhibition (Homo sapiens [1]) [%] | Mean inhibition (Homo sapiens [2]) [%] | Mean inhibition (Homo sapiens [3]) [%] | Mean inhibition (Homo sapiens [4]) [%] | Mean inhibition (Homo sapiens [5]) [%] | Mean inhibition (Homo sapiens [6]) [%] | Mean inhibition (Homo sapiens [7]) [%] | Mean inhibition (Homo sapiens [8]) [%] | Mean inhibition (Homo sapiens [9]) [%]
CC1=C(/C=C/C(C)=C/C=C/C(C)=C/C=C/C=C(C)/C=C/C=C(\C)C(=O)OC(CO)COP(=O)([O-])OCC[N+](C)(C)C)C(C)(C)CCC1.CC1=C(/C=C/C(C)=C/C=C/C(C)=C/C=C/C=C(C)/C=C/C=C(\C)C(=O)OCC(CO)OP(=O)([O-])OCC[N+](C)(C)C)C(C)(C)CCC1.CC1=C(/C=C/C(C)=C/C=C/C(C)=C/C=C/C=C(C)/C=C/C=C(\C)C(=O)OCC(O)COP(=O)([O-])OCC[N+](C)(C)C)C(C)(C)CCC1 (stereo not given) | 94.3 | 31.3 | 98.7 | 24.6 | 51.8 | 79.3 | 13.3 | 18.2 | 61.7
CC1=C(/C=C/C(C)=C/C=C/C(C)=C/C=C/C=C(C)/C=C/C=C(C)/C=C/C2=C(C)C(=O)C(OC(=O)CCC(=O)[O-])CC2(C)C)C(C)(C)CC(OC(=O)CCC(=O)[O-])C1=O.[Na+].[Na+] (stereo not given) [DISODIUM SALT DISUCCINATE DIESTER OF ASTAXANTHIN] | – | – | – | – | – | – | 38 | – | –
